{
  "source": "ChEMBL document CHEMBL1123582",
  "about": "“Substituted 2-(2-hydroxyphenyl)benzimidazoles as potential agents for the control of periodontal diseases” (1987)",
  "key": {"[1]": {"system": "Actinomyces viscosus", "experiment": "Evaluated for the in vitro minimum bactericidal concentration (MBC) against periopathogenic Actinomycetes viscosus bacteria", "assay_type": "functional", "in_short": "(§1)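 Tested against A. viscosus M100-2000, maintained in Trypticase Soy Broth with excess CaCO3, by tube dilution. EtOH or Me2SO stocks (1 mg/100 μL) were diluted at least 100-fold into 3-fold dilution series in Bacto Anaerobe broth. Tubes were seeded with 50 μL of 10⁸ cfu/mL log-phase culture and held at 37 °C in an anaerobic chamber (5% CO2, 10% H2, 85% Ar). Values are in μg/mL, consistent in triplicate.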"}, "[2]": {"system": "Porphyromonas gingivalis", "experiment": "Evaluated for the in vitro minimum bactericidal concentration (MBC) against periopathogenic Bacteroides gingivalis bacteria", "assay_type": "functional", "in_short": "(§2)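 B. gingivalis 381, maintained in Trypticase Soy Broth plus excess CaCO3, was assayed by tube dilution. Stocks of 1 mg/100 μL in EtOH or Me2SO were diluted 100-fold or more to give 3-fold dilutions in Bacto Anaerobe broth. Inoculum was 50 μL of log-phase culture at 10⁸ cfu/mL, with incubation at 37 °C anaerobically (5% CO2/10% H2/85% Ar). Concentrations are μg/mL, consistent for triplicate assays.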"}, "[3]": {"system": "Aggregatibacter actinomycetemcomitans", "experiment": "Evaluated for the in vitro minimum bactericidal concentration (MBC) against periopathogenic Actinobacillus actinomycetemcommitans bacteria; NE means not effective", "assay_type": "functional, organism-based", "in_short": "(§3)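 Tube dilution test against A. actinomycetemcomitans Y4, kept in Trypticase Soy Broth with excess CaCO3. Compound stocks of 1 mg/100 μL EtOH or Me2SO were diluted at least 100-fold into 3-fold series in Bacto Anaerobe broth. Each tube got 50 μL of log-phase inoculum at 10⁸ cfu/mL and was incubated at 37 °C under anaerobic 5% CO2/10% H2/85% Ar. Values are μg/mL, consistent across triplicates.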"}, "[4]": {"system": "Porphyromonas gingivalis", "experiment": "Evaluated for the in vitro minimum bactericidal concentration (MBC) against periopathogenic Bacteroides gingivalis bacteria; NE means not effective", "assay_type": "functional, organism-based", "in_short": "as §2"}, "[5]": {"system": "Actinomyces viscosus", "experiment": "Evaluated for the in vitro minimum bactericidal concentration (MBC) against periopathogenic Actinomycetes viscosus bacteria; NE means not effective", "assay_type": "functional, organism-based", "in_short": "as §1"}, "[6]": {"system": "Actinomyces viscosus", "experiment": "Evaluated for the in vitro minimum bactericidal concentration (MBC) against periopathogenic Actinomycetes viscosus bacteria.", "assay_type": "functional", "in_short": "as §1"}, "[7]": {"system": "Aggregatibacter actinomycetemcomitans", "experiment": "Evaluated for the in vitro minimum bactericidal concentration (MBC) against periopathogenic Actinobacillus actinomycetemcommitans bacteria", "assay_type": "functional", "in_short": "as §3"}, "[8]": {"system": "Actinomyces viscosus", "experiment": "Evaluated for the in vitro minimum bactericidal concentration (MBC) against periopathogenic Actinomycetes viscosus bacteria;NE means not effective", "assay_type": "functional, organism-based", "in_short": "as §1"}},
  "note": "Active and inactive are the calls of the source. The calls are words filed in the database; no cut-off is given here.",
  "data": [
    {"smiles": "CCCCCCC(=O)c1ccc(O)c(-c2nc3cc(C(F)(F)F)ccc3[nH]2)c1", "values": [
      {"measurement": "MBC", "setting": "[1]", "result": 0.5, "unit": "µg/mL"},
      {"measurement": "MBC", "setting": "[2]", "result": 0.05, "unit": "µg/mL"},
      {"measurement": "MBC", "setting": "[3]", "result": "inactive"}
    ]},
    {"smiles": "CCCCCCCCCC(=O)c1ccc(O)c(-c2nc3cc(C(F)(F)F)ccc3[nH]2)c1", "values": [
      {"measurement": "MBC", "setting": "[3]", "result": "inactive"},
      {"measurement": "MBC", "setting": "[4]", "result": "inactive"},
      {"measurement": "MBC", "setting": "[5]", "result": "inactive"}
    ]},
    {"smiles": "CCCCC(=O)c1ccc(O)c(-c2nc3cc(C(F)(F)F)ccc3[nH]2)c1", "values": [
      {"measurement": "MBC", "setting": "[2]", "result": 0.5, "unit": "µg/mL"},
      {"measurement": "MBC", "setting": "[3]", "result": "inactive"},
      {"measurement": "MBC", "setting": "[6]", "result": 0.5, "unit": "µg/mL"}
    ]},
    {"smiles": "N=C(NCCCCCCNC(=N)NC(=N)Nc1ccc(Cl)cc1)NC(=N)Nc1ccc(Cl)cc1", "note": "[CHLORHEXIDINE]", "values": [
      {"measurement": "MBC", "setting": "[1]", "result": 0.5, "unit": "µg/mL"},
      {"measurement": "MBC", "setting": "[2]", "result": 0.05, "unit": "µg/mL"},
      {"measurement": "MBC", "setting": "[7]", "result": 0.5, "unit": "µg/mL"}
    ]},
    {"smiles": "CCCCCCCCC(=O)c1ccc(O)c(-c2nc3cc([N+](=O)[O-])ccc3[nH]2)c1", "values": [
      {"measurement": "MBC", "setting": "[3]", "result": "inactive"},
      {"measurement": "MBC", "setting": "[4]", "result": "inactive"},
      {"measurement": "MBC", "setting": "[5]", "result": "inactive"}
    ]},
    {"smiles": "CCCCCCC(=O)c1ccc(O)c(-c2nc3cc(Cl)ccc3[nH]2)c1", "values": [
      {"measurement": "MBC", "setting": "[3]", "result": "inactive"},
      {"measurement": "MBC", "setting": "[4]", "result": "inactive"},
      {"measurement": "MBC", "setting": "[5]", "result": "inactive"}
    ]},
    {"smiles": "CCCCCCCC(=O)c1ccc(O)c(-c2nc3cc(Cl)ccc3[nH]2)c1", "values": [
      {"measurement": "MBC", "setting": "[5]", "result": "inactive"}
    ]},
    {"smiles": "Oc1c(Br)cc(Br)cc1-c1nc2cc(Cl)ccc2[nH]1", "values": [
      {"measurement": "MBC", "setting": "[1]", "result": 0.5, "unit": "µg/mL"},
      {"measurement": "MBC", "setting": "[2]", "result": 0.05, "unit": "µg/mL"},
      {"measurement": "MBC", "setting": "[7]", "result": 5, "unit": "µg/mL"}
    ]},
    {"smiles": "CCCCCC(=O)c1ccc(O)c(-c2nc3cc(C(F)(F)F)ccc3[nH]2)c1", "values": [
      {"measurement": "MBC", "setting": "[1]", "result": 0.5, "unit": "µg/mL"},
      {"measurement": "MBC", "setting": "[2]", "result": 0.1, "unit": "µg/mL"},
      {"measurement": "MBC", "setting": "[3]", "result": "inactive"}
    ]},
    {"smiles": "CCCCCCCCC(=O)c1ccc(O)c(-c2nc3cc(C(F)(F)F)ccc3[nH]2)c1", "values": [
      {"measurement": "MBC", "setting": "[1]", "result": 0.5, "unit": "µg/mL"},
      {"measurement": "MBC", "setting": "[2]", "result": 0.1, "unit": "µg/mL"}
    ]},
    {"smiles": "Cc1ccc2[nH]c(-c3ccccc3O)nc2c1", "values": [
      {"measurement": "MBC", "setting": "[2]", "result": 1, "unit": "µg/mL"},
      {"measurement": "MBC", "setting": "[7]", "result": 1, "unit": "µg/mL"},
      {"measurement": "MBC", "setting": "[5]", "result": "inactive"}
    ]},
    {"smiles": "CN(C)[C@@H]1C(O)=C(C(N)=O)C(=O)[C@@]2(O)C(O)=C3C(=O)c4c(O)cccc4[C@@](C)(O)[C@H]3C[C@@H]12", "note": "[TETRACYCLINE]", "values": [
      {"measurement": "MBC", "setting": "[1]", "result": 0.5, "unit": "µg/mL"},
      {"measurement": "MBC", "setting": "[2]", "result": 0.05, "unit": "µg/mL"},
      {"measurement": "MBC", "setting": "[7]", "result": 0.5, "unit": "µg/mL"}
    ]},
    {"smiles": "CCCC(=O)c1ccc(O)c(-c2nc3cc(C(F)(F)F)ccc3[nH]2)c1", "values": [
      {"measurement": "MBC", "setting": "[1]", "result": 0.5, "unit": "µg/mL"},
      {"measurement": "MBC", "setting": "[2]", "result": 0.05, "unit": "µg/mL"},
      {"measurement": "MBC", "setting": "[7]", "result": 5, "unit": "µg/mL"}
    ]},
    {"smiles": "O=C(Nc1ccc(Br)cc1)c1cc(Br)cc(Br)c1O", "note": "[TRIBROMSALAN]", "values": [
      {"measurement": "MBC", "setting": "[1]", "result": 1, "unit": "µg/mL"},
      {"measurement": "MBC", "setting": "[2]", "result": 0.05, "unit": "µg/mL"},
      {"measurement": "MBC", "setting": "[7]", "result": 0.5, "unit": "µg/mL"}
    ]},
    {"smiles": "CCCCCCCCC(=O)c1ccc(O)c(-c2nc3cc(C)ccc3[nH]2)c1", "values": [
      {"measurement": "MBC", "setting": "[1]", "result": 10, "unit": "µg/mL"},
      {"measurement": "MBC", "setting": "[3]", "result": "inactive"}
    ]},
    {"smiles": "Oc1ccccc1-c1nc2cc(C(F)(F)F)ccc2[nH]1", "values": [
      {"measurement": "MBC", "setting": "[8]", "result": "inactive"},
      {"measurement": "MBC", "setting": "[2]", "result": 50, "unit": "µg/mL"},
      {"measurement": "MBC", "setting": "[3]", "result": "inactive"}
    ]},
    {"smiles": "CCCCCCC(=O)c1ccc(O)c(-c2nc3cc(C)ccc3[nH]2)c1", "values": [
      {"measurement": "MBC", "setting": "[3]", "result": "inactive"},
      {"measurement": "MBC", "setting": "[4]", "result": "inactive"},
      {"measurement": "MBC", "setting": "[5]", "result": "inactive"}
    ]},
    {"smiles": "Oc1c(Br)cc(Br)cc1-c1nc2cc(C(F)(F)F)ccc2[nH]1", "values": [
      {"measurement": "MBC", "setting": "[1]", "result": 0.1, "unit": "µg/mL"},
      {"measurement": "MBC", "setting": "[2]", "result": 0.05, "unit": "µg/mL"},
      {"measurement": "MBC", "setting": "[7]", "result": 1, "unit": "µg/mL"}
    ]},
    {"smiles": "CCCCCCCCC(=O)c1ccc(O)c(-c2nc3cc(Cl)ccc3[nH]2)c1", "values": [
      {"measurement": "MBC", "setting": "[3]", "result": "inactive"},
      {"measurement": "MBC", "setting": "[4]", "result": "inactive"},
      {"measurement": "MBC", "setting": "[5]", "result": "inactive"}
    ]},
    {"smiles": "CCCCCCCC(=O)c1ccc(O)c(-c2nc3cc(C(F)(F)F)ccc3[nH]2)c1", "values": [
      {"measurement": "MBC", "setting": "[1]", "result": 0.5, "unit": "µg/mL"},
      {"measurement": "MBC", "setting": "[2]", "result": 0.5, "unit": "µg/mL"},
      {"measurement": "MBC", "setting": "[3]", "result": "inactive"}
    ]}
  ]
}
